Assay [1] deals with Sodium/potassium-transporting ATPase. The assay is described as follows: Binding affinity towards Na+,K+ -ATPase isolated from dog kidney. The format is protein-complex assay, Canis lupus familiaris. The procedure, abridged:
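Displacement of specific [3H]ouabain binding from the Na+,K+-ATPase receptor, enzyme isolated from dog kidney and purified per Jørgensen. Means of two to three separate experiments in duplicate.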

The next assay is filed under the species Cavia porcellus. The assay is described as follows: In vitro increase in contractile force of the guine pig atrium. The format is functional, organism-based. The conditions noted are these: Cardiac atrium. The procedure, abridged: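 Left atria from male guinea pigs (300-500 g) in organ baths of bicarbonate salt solution with glucose and sucrose, 95% O2/5% CO2, 32 °C, 500 mg resting tension. Field-stimulated at 1 Hz (1 ms, twice threshold voltage). After 60 min equilibration, cumulative concentrations added, each held until maximal response or arrhythmia. Read-out: maximal increase in contractile force; EC50 from concentration–response curves.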

On to `C[C@]12CC[C@H](O)C[C@H]1CC[C@@H]1[C@@H]2CC[C@]2(C)[C@H](/C=N/OCCCCN)CC[C@]12O`, for which, in assay [1], the IC50 (in general, the concentration at which inhibition is half-maximal) was 1000 nM.

Take `C[C@]12CC[C@H](O)C[C@H]1CC[C@@H]1[C@@H]2CC[C@]2(C)[C@H](C/C=N/OCCCCN)CC[C@]12O`: the IC50 in assay [1] was 800 nM.

In assay [1], `CC[C@@H](C/C=N/OCCN)[C@@]1(C)CCC2C(CC[C@H]3C[C@@H](O)CC[C@]23C)C1=O` (stereo not given in full) gave a half-maximal inhibitory concentration (IC50) of 160 nM.

As to `CC[C@@H](C/C=N/OCCN)[C@@]1(C)CCC2C(CC[C@@H]3C[C@@H](O)CC[C@]23C)C1=O` (stereo not given in full), the IC50 in assay [1] worked out at 40 nM. Besides, in the assay listed under Cavia porcellus, the EC50 (usually the midpoint of the concentration-response curve) amounted to 1500 nM.

For the molecule `CC[C@H](/C=N/OCCN(C)C)[C@@]1(C)CCC2C(CC[C@@H]3C[C@@H](O)CC[C@]23C)C1=O` (stereo not given in full), the IC50 in assay [1] was 4000 nM.

Molecule `CCC[C@@H](C/C=N/OCCN)[C@@]1(C)CCC2C(CC[C@@H]3C[C@@H](O)CC[C@]23C)C1=O` (stereo not given in full) came in with an IC50 in assay [1] of 200 nM. Also, it took 5600 nM to reach a half-maximal effect in the assay listed under Cavia porcellus (EC50).

As for `C[C@@H](C/C=N/OCCN(C)C)[C@@]1(C)CCC2C(CC[C@@H]3C[C@@H](O)CC[C@]23C)C1=O` (stereo not given in full), the IC50 in assay [1] was 130 nM. In the assay filed under Cavia porcellus, this molecule gave an EC50 of 3000 nM.

`CN(C)CCO/N=C/C[C@@H]1CC[C@]2(O)[C@@H]3CC[C@@H]4C[C@@H](O)CC[C@]4(C)[C@H]3CC[C@]12C` gave an IC50 in assay [1] of 250 nM.

Consider `C[C@]12CC[C@H](O)C[C@H]1CC[C@@H]1[C@@H]2CC[C@]2(C)[C@H](/C=N/OCCCN)CC[C@]12O`, for which the IC50 in assay [1] was found to be 400 nM. This molecule also had an EC50 in the assay listed under Cavia porcellus of 18000 nM.

In assay [1], `CC[C@H](C/C=N/OCCN(C)C)[C@@]1(C)CCC2C(CC[C@@H]3C[C@@H](O)CC[C@]23C)C1=O` (stereo not given in full) came in with an IC50 of 800 nM.

In assay [1], `C[C@]12CC[C@H](O)C[C@H]1CC[C@@H]1[C@@H]2CC[C@]2(C)[C@H](C/C=N/OCCCN)CC[C@]12O` gave an IC50 of 200 nM.

In assay [1], `CC[C@@H](C/C=N/OCCN(C)C)[C@@]1(C)CCC2C(CC[C@@H]3C[C@@H](O)CC[C@]23C)C1=O` (stereo not given in full) yielded an IC50 of 100 nM. The EC50 in the assay filed under Cavia porcellus turned out to be 2000 nM.

`C[C@]12CC[C@H](O)C[C@H]1CC[C@@H]1[C@@H]2CC[C@]2(C)[C@H](C/C=N/OCCN)CC[C@]12O` had an IC50 in assay [1] of 50 nM. In the assay filed under Cavia porcellus, this molecule came in with an EC50 of 3500 nM.

In assay [1], `CN(C)CCO/N=C/[C@@H]1CC[C@]2(O)[C@@H]3CC[C@@H]4C[C@@H](O)CC[C@]4(C)[C@H]3CC[C@]12C` yielded an IC50 of 1600 nM.

In the case of `C[C@]12CC[C@H](O)C[C@H]1CC[C@@H]1[C@@H]2CC[C@]2(C)[C@@H](C3=CC(=O)OC3)CC[C@]12O` [DIGITOXIGENIN], the half-maximal effective concentration (EC50) in the assay filed under Cavia porcellus came to 570 nM.

`C[C@]12CC[C@H](O)C[C@H]1CC[C@@H]1[C@@H]2CC[C@]2(C)[C@H](/C=N/OCCN)CC[C@]12O` displayed an IC50 in assay [1] of 400 nM.

The molecule `CC[C@@H](C/C=N/OCCN(C)C)[C@@]1(C)CCC2C(CC[C@H]3C[C@@H](O)CC[C@]23C)C1=O` (stereo not given in full) displayed an IC50 in assay [1] of 250 nM.

The molecule `C[C@@H](C/C=N/OCCN)[C@@]1(C)CCC2C(CC[C@@H]3C[C@@H](O)CC[C@]23C)C1=O` (stereo not given in full) came in with an IC50 in assay [1] of 100 nM.

Take `CC[C@@H](/C=N/OCCN(C)C)[C@@]1(C)CCC2C(CC[C@H]3C[C@@H](O)CC[C@]23C)C1=O` (stereo not given in full): the IC50 in assay [1] stood at 500 nM.

(Values after ChEMBL document CHEMBL1134675, “17 alpha-O-(aminoalkyl)oxime derivatives of 3 beta,14 beta-dihydroxy-5 beta-androstane and 3 beta-hydroxy-14-oxoseco-D-5 beta-androstane as inhibitors of Na(+),K(+)-ATPase at the digitalis receptor” (J Med Chem, 2001).)
